The nature of this data set: Toxicity liver stage against HepG2, at 10uM. Format: cell-based. Also noted: test concentration 10 uM, cell line HepG2-A16-CD81EGFP. The note with it: human, HepG2-A16-CD81EGFP cells; read-out: INHIBITION
The method, boiled down:
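Uninfected HepG2-A16-CD81EGFP cells, 3 × 10^3 per well, 1536-well, plated on prespotted compound at 10 μM final, parasite-free screening media added to match infected plates; puromycin 10 μM positive, DMSO 0.5% negative; run in parallel with 48 h PbLuc assay at 37 °C, 5% CO2; viability by CellTiter-Glo luminescence, normalized to controls.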

Our source for the cytotoxicity values is ChEMBL document CHEMBL4513216, “Probing the Open Global Health Chemical Diversity Library for Multistage-Active Starting Points for Next-Generation Antimalarials” (ACS Infect Dis, 2020).

Molecules are shown by their SMILES.

On to `Cc1noc(C(C)N2CCN(c3ncnc4sccc34)CC2)n1` (stereo unspecified), for which the cytotoxicity at 10 µM is 8.38%.
The same measure for `CS(=O)(=O)N1C[C@H]2CCCN(Cc3cccs3)[C@H]2C1`: 7.69%; for `O=C([C@@H]1CC[C@@H]2[C@@H](CCN2Cc2cccs2)O1)N1CCCCO1`: -2.33%.
The same measure for `Cc1cc(C2CCCN(Cc3nnc(Cc4ccccc4)o3)C2)n[nH]1` (stereo unspecified): -5.78%.
On to `CCOCC1c2c(ncn2C)CCN1C(=O)c1cscn1` (stereo unspecified), for which the cytotoxicity at 10 µM is -98.2%.
The figure for `CC1(c2ncc(CN3CCN(c4ccccn4)CC3)cn2)CCCCO1` (stereo unspecified) is 2.68%; for `Cc1ncc2c(n1)CN(CC(O)COc1ccc(C#N)cc1)CC2` (stereo unspecified) it is 7.45%; for `CCN(CCO)C[C@@H]1CN(C(=O)c2ccc(C)s2)C[C@@H]1CO` it is 12.1%.
The figure for `CC(c1ccco1)N(C(=O)NCc1ccon1)C1CC1` (stereo unspecified) is 0.805%; for `c1cc(C2CCN(C3CCCCC3)C2)n[nH]1` (stereo unspecified) it is 1.65%; for `c1cncc(COCC2CN(Cc3ccco3)Cc3ccnn3C2)c1` (stereo unspecified) it is -14.4%.
Regarding `CN(C)C(=O)c1cc2c(s1)CCN(C(=O)CCCN1CCCCC1)C2`, the cytotoxicity at 10 µM is -41.4%.
The same measure for `Cc1c[nH]nc1C1CCN(S(=O)(=O)N(C)C)C1` (stereo unspecified): -13%; for `Cc1ccccc1N1CC2(CCN(S(=O)(=O)C3CC3)C2)CC1=O` (stereo unspecified): 3.12%.
The same measure for `CN1CCCC(c2cccc(CCC(=O)NCC3(C)COC3)n2)C1` (stereo unspecified): -8.24%; for `Cc1ccc(-n2ncc(C(=O)NCC3CCS(=O)(=O)C3)c2C)cc1` (stereo unspecified): -9.01%; for `CN1CCN(S(C)(=O)=O)c2cc(F)ccc21`: -1.15%.
The figure for `CCC(C(=O)N(C)Cc1cc(-c2ccccc2)n[nH]1)n1cccn1` (stereo unspecified) is -7.35%.
As to `Cc1cccc(CN2CCC3(CCCN(C(=O)NC(C)C)C3)C2=O)n1` (stereo unspecified), the cytotoxicity at 10 µM was 7.51%.
The same measure for `Cc1cccc(CN2C(=O)C[C@@H]3[C@@H]2CCN3Cc2ccsc2)n1`: -6.63%; for `CC(C)(C)n1ncc2c1NC(=O)CC2c1ccccc1` (stereo unspecified): 19.2%.
The figure for `COc1ccccc1OCCC(=O)NC1CCc2nc(C)cn2C1` (stereo unspecified) is -7.05%; for `COC(=O)CNC(=O)c1ccc(OC2CCN(S(C)(=O)=O)CC2)c(Cl)c1` it is -4.52%; for `O=C(NCCCN1CCN(c2ncccn2)CC1)Nc1ccccn1` it is -7.48%.
The same measure for `CCc1ccc(CN2CCN(C)c3ncccc3C2)o1`: 3.78%.
Take `COc1cccc(-c2ncc(CN3CC[C@@H]4CC[C@H](C3)N4)s2)c1`: the cytotoxicity at 10 µM was -12.4%.
The figure for `CCn1ncc2c1CCCC2NCc1cccc2c1OCCO2` (stereo unspecified) is 1.71%; for `O=C(c1ccccc1)N1Cc2nccn2CC(Cn2ncccc2=O)C1` (stereo unspecified) it is 10.4%; for `CC(C)N(C)CC(=O)NCCc1nc(C(F)(F)F)cs1` it is 5.07%.
For the molecule `CC(C)(C)Cc1noc2ncc(C(=O)N3CCSCC3)cc12`, the cytotoxicity at 10 µM was -0.779%.
The figure for `CS(=O)(=O)NC(=O)c1cc(Cl)c2c(c1)OCCCO2` is -4.94%.
The same measure for `CCCn1nc2c(cc1=O)CN(Cc1nc(CCOC)no1)CC2`: -2.7%; for `Cc1nnc(NCC2(c3ccccc3)CCC2)c(C#N)c1C`: 19.9%.
The figure for `CCCc1n[nH]c(C2CN(CCCS(=O)(=O)N(C)C)CCO2)n1` (stereo unspecified) is -11.9%.
Regarding `Cc1nc(N2CCN(C(=O)c3cccnc3)CC2)cc(-n2cccc2)n1`, the cytotoxicity at 10 µM was -5.19%.
The figure for `CCN1CCC(CNC(=O)C(c2ccccc2F)N(C)C)(N(C)C)CC1` (stereo unspecified) is -1.7%; for `COc1ncccc1C(=O)Nc1ccccc1-c1ccc(=O)n(C)n1` it is -0.843%; for `CCN(C)S(=O)(=O)N1CCC(C(O)c2ccc(Cl)cc2)CC1` (stereo unspecified) it is 5.84%.
The figure for `Cc1nc(CC(=O)N2CCN(C)CC2c2ccccc2)cs1` (stereo unspecified) is 3.49%; for `CCOCC1CN(c2ncccn2)Cc2cnn(CC3CCOCC3)c21` (stereo unspecified) it is 2.97%.
Take `CSCCC(=O)N1CCCC(n2ccnc2)C1` (stereo unspecified): the cytotoxicity at 10 µM is -6.28%.
Regarding `N#Cc1cnc(N2CCC3(CC2)OCCO3)nc1N`, the cytotoxicity at 10 µM is 3.51%.
With `O=c1oc(-c2ccc(F)cc2)nn1CCc1ccncc1`, the cytotoxicity at 10 µM is -3.57%.
For `O=C(c1ccccc1F)N1CC2(CCNCC2)c2cc(Cl)ccc21`, the cytotoxicity at 10 µM is -3.31%.
The figure for `O=S(=O)(Nc1cnc(N2CCOCC2)nc1)c1ccc(C(F)(F)F)cc1` is -2.73%; for `CCOCC1CN(C(=O)Cc2ccccn2)Cc2cn(C)nc21` (stereo unspecified) it is 1.86%.
The same measure for `Cc1csc(CN2C[C@@H]3COC[C@]3(COCC(=O)N(C)C)C2)n1`: 0.851%; for `CC(Cn1ccnc1)NCc1csc2c1CCCC2` (stereo unspecified): -3.37%.
As for `CC1CCN(c2nc3cn(-c4ccc(F)cc4)c(=O)c-3c[nH]2)CC1`, the cytotoxicity at 10 µM came out at 3.47%.
Take `COc1ccc(C(=O)N2C[C@@H](c3ccccc3)[C@@H]3NCCCC[C@@H]32)cc1`: the cytotoxicity at 10 µM is -23.3%.
As to `Cn1cc(S(=O)(=O)NCc2ccc(F)cc2)cn1`, the cytotoxicity at 10 µM stood at 1.25%.
The figure for `CCCc1ccc(C(C)Nc2ncnc3c2CCNC3)cc1` (stereo unspecified) is 28.1%; for `COCCN1C(=O)[C@@H]2CC[C@H]1CN(C(=O)Cc1ccc(O)c(Cl)c1)C2` it is -4.26%.
The same measure for `CCOC(=O)c1ccc(NC(=O)c2cc3c([nH]c2=O)CCCC3)cc1`: 9.13%.
The figure for `CN1C(=O)C2(CCN(C(=O)c3ccccc3)CC2)c2cc(F)ccc21` is -106%.
On to `CC(C)C(C(=O)N1CCN(Cc2ccncc2)CC1)n1cncn1` (stereo unspecified), for which the cytotoxicity at 10 µM is -13%.
The figure for `O=C(O)c1cccc(CC2CCN(c3cnccn3)CC2)c1` is -121%; for `N[C@@H]1CCCN(C(=O)Cc2c[nH]c3ccccc23)[C@H]1c1ccccc1F` it is 7.45%.
The figure for `CC(C)(C)C(Cn1ccnc1)NC(=O)NCc1ccco1` (stereo unspecified) is -1.85%; for `CN(C)c1ncnc2c1CCN(S(=O)(=O)c1cccc3nsnc13)C2` it is 4.01%; for `NC(=O)c1cnn2c1NCC(CNCCCc1ccccc1)C2` (stereo unspecified) it is -9.24%.
As to `CCC[C@@H]1CN(Cc2ccc(N(C)C)nc2)C[C@H]1N(C)C`, the cytotoxicity at 10 µM was -15.1%.
The same measure for `CC(O)CN(CC(=O)NC(=O)NC1CC1)c1ccccc1` (stereo unspecified): -2.14%; for `CC1CN(Cc2ccccn2)CCN1c1ccc2nncn2n1` (stereo unspecified): -1.07%.
The same measure for `COc1ccc(C(=O)N2Cc3cc(C)ccc3OCC2CN(C)C)cc1` (stereo unspecified): -14.5%.
The figure for `Cc1csc([C@H]2C[C@@H]3CCN(C(=O)c4cnccn4)C[C@H]3O2)n1` is 1.07%; for `COc1cc(C(=O)N2CCCC(CNS(C)(=O)=O)C2)ccc1C` (stereo unspecified) it is -21.6%; for `CC1CCc2nc(O)c(C(=O)NCc3ccccc3F)cc2C1` (stereo unspecified) it is 4.47%.
Regarding `COCCOCC(=O)NC1CCN(c2ccccn2)CC1`, the cytotoxicity at 10 µM is -0.555%.
For `Cc1cccnc1C(NC(=O)CNC(=O)c1ccoc1C)C(C)C` (stereo unspecified), the cytotoxicity at 10 µM worked out at 2.45%.
Turning to `Cc1nc(COC[C@@H]2CCC[C@@]23CN(C)CCO3)cs1`, the cytotoxicity at 10 µM is -88.9%.
